Activity calls are given as the source filed them. The calls are words filed in the database; no cut-off is given here.
How the values were obtained:
Hepatitis C virus [1] = test: Inhibition of HCV RNA replication in human Li23 cells (ORL8 system) by renilla luciferase reporter gene based replication assay; assay type: functional, organism-based, Hepacivirus hominis
[2] = Cytotoxicity against human Li23 cells by WST assay
[3] = Selectivity index, ratio of CC50 against human Li23 cells to EC50 against HCV RNA replication in human Li23 cells
Method in brief: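 SI was calculated as CC50/EC50. CC50 in Li23 cells came from a WST-1 assay. EC50 came from the ORL8 genome-length HCV RNA Renilla luciferase replication assay. All assays were done in triplicate.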

Li23 = test: Induction of ROS generation in human Li23 cells (ORL8 system); assay type: functional, cell-based
Method in brief: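 ROS production in the ORL8 genome-length HCV RNA replicon system (Li23 cells) was measured by FACS analysis at a series of compound concentrations.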

Hepatitis C virus [4] = test: Potentiation of 1 IU/mL IFN-alpha-induced inhibition of HCV RNA replication in human Li23 cells (ORL8 system) by renilla luciferase reporter gene based replication assay; assay type: functional, organism-based; settings: Hepacivirus hominis
Method in brief: (§1)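 Genome-length HCV RNA replication was read by Renilla luciferase in ORL8 (Li23) cells. Increasing compound concentrations were combined with IFN-α alone (1 IU/mL) or with IFN-α plus ribavirin (1 IU/mL + 6.3 µM; 4 IU/mL + ribavirin also tested). Assays were done in triplicate.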

Hepatitis C virus [5] = test: Inhibition of HCV RNA replication in human Li23 cells (ORL8 system) at 5 uM in presence of 10 to 200 uM vitamin E by renilla luciferase reporter gene based replication assay; assay type: functional, organism-based; settings: Hepacivirus hominis
Method in brief: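 Genome-length HCV RNA replication was measured by Renilla luciferase in ORL8 (Li23) cells. Vitamin E was given at various concentrations, with the test compound absent or present at 5 µM. Assays were done in triplicate.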

Hepatitis C virus [6] = test: Potentiation of 1 IU/mL IFN-alpha and 6.3 uM ribavirin-induced inhibition of HCV RNA replication in human Li23 cells (ORL8 system) by renilla luciferase reporter gene based replication assay; assay type: functional, organism-based; settings: Hepacivirus hominis; method in brief: as §1
Hepatitis C virus [7] = test: Inhibition of HCV RNA replication in human HuH7 cells (OR6 system) by renilla luciferase reporter gene based replication assay; assay type: functional, organism-based, Hepacivirus hominis; settings: Huh-7
Method in brief: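 The OR6 system carries genome-length HCV RNA with a Renilla luciferase reporter in HuH-7 hepatoma cells. Replication inhibition was measured and EC50 determined from runs done in triplicate.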

Hepatitis C virus [8] = test: Inhibition of HCV RNA replication in human Li23 cells (ORL8 system) in presence of 1 IU/mL IFN-alpha by renilla luciferase reporter gene based replication assay; assay type: functional, organism-based; settings: Hepacivirus hominis
Method in brief: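 Li23 human hepatoma cells carrying replicating genome-length HCV RNA with a Renilla luciferase reporter (ORL8). Test compound given at a range of concentrations together with IFN-alpha at 1 IU/mL, with a vehicle control. HCV RNA replication read as luciferase reporter activity. Assays run in triplicate.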

Row | Compound | EC50 (Hepatitis C virus [1]) [µM] | CC50 [2] [µM] | Ratio CC50/EC50 [3] | other results
1 | CN(C(=O)c1ccccc1)c1ccc(C(OCCO)(C(F)(F)F)C(F)(F)F)cc1 | 11 | > 20 | – | –
2 | COc1cccc(S(=O)(=O)N(C)c2ccc(C(O)(C(F)(F)F)C(F)(F)F)cc2)c1 | 2.1 | 13 | 6.2 | –
3 | CCCN(C(=O)c1ccccc1)c1ccc(C(O)(C(F)(F)F)C(F)(F)F)cc1 | 3.5 | 15 | 4.3 | –
4 | CN(c1ccc(C(O)(C(F)(F)F)C(F)(F)F)cc1)S(=O)(=O)c1cccc(F)c1 | 0.36 | 19 | 53 | –
5 | CN(C(=O)c1ccccc1)c1ccccc1C(O)(C(F)(F)F)C(F)(F)F | > 20 | > 20 | – | –
6 | Cc1ccc(S(=O)(=O)N(C)c2ccc(C(O)(C(F)(F)F)C(F)(F)F)cc2)cc1 | 0.44 | 15 | 34 | –
7 | CN(C(=O)Nc1ccccc1)c1ccc(C(O)(C(F)(F)F)C(F)(F)F)cc1 | 5.7 | > 20 | – | –
8 | Cc1cc(N(C)C(=O)c2ccccc2)ccc1C(O)(C(F)(F)F)C(F)(F)F | > 100 | 87 | – | –
9 | O=C(c1ccccc1)N(Cc1ccccc1)c1ccc(C(O)(C(F)(F)F)C(F)(F)F)cc1 | 2.9 | 7.5 | 2.6 | –
10 | CN(C(=O)C12CC3CC(CC(C3)C1)C2)c1ccc(C(O)(C(F)(F)F)C(F)(F)F)cc1 | 1 | 17 | 17 | –
11 | CC(=O)N(C)c1ccc(C(O)(C(F)(F)F)C(F)(F)F)cc1 | 14 | 40 | 2.9 | –
12 | CCN(C(=O)c1ccccc1)c1ccc(C(O)(C(F)(F)F)C(F)(F)F)cc1 | 0.78 | 19 | 24 | –
13 | CN(C(=O)c1cccnc1)c1ccc(C(O)(C(F)(F)F)C(F)(F)F)cc1 | 45 | 63 | 1.4 | –
14 | Cc1cccc(S(=O)(=O)N(C)c2ccc(C(O)(C(F)(F)F)C(F)(F)F)cc2)c1 | 0.35 | 11 | 31 | –
15 | CN(C(=O)c1cccs1)c1ccc(C(O)(C(F)(F)F)C(F)(F)F)cc1 | 2.6 | 33 | 13 | –
16 | Cc1cccc(C(=O)N(C)c2ccc(C(O)(C(F)(F)F)C(F)(F)F)cc2)c1 | 5.8 | 20 | 3.4 | –
17 | CCCCC(=O)N(C)c1ccc(C(O)(C(F)(F)F)C(F)(F)F)cc1 | 2.3 | 26 | 11 | –

Row | Compound | EC50 (Hepatitis C virus [1]) [µM] | CC50 [2] [µM] | Ratio CC50/EC50 [3] | other results
18 | Cc1ccc(C(=O)N(C)c2ccc(C(O)(C(F)(F)F)C(F)(F)F)cc2)cc1 | 10 | 26 | 2.6 | –
19 | CN(c1ccc(C(O)(C(F)(F)F)C(F)(F)F)cc1)S(=O)(=O)c1ccccc1 | 0.19 | 16 | 84 | IC60 (Hepatitis C virus [1]): 5 µM; Activity (Li23): Dose-dependent effect; Activity (Hepatitis C virus [4]): Dose-dependent effect; inhibition (Hepatitis C virus [5]): inactive; Activity (Hepatitis C virus [6]): Dose-dependent effect
20 | CN(C(=O)C1CCCCC1)c1ccc(C(O)(C(F)(F)F)C(F)(F)F)cc1 | 0.23 | 20 | 87 | –
21 | CN(Cc1ccccc1)c1ccc(C(O)(C(F)(F)F)C(F)(F)F)cc1 | 3 | 13 | 4.3 | –
22 | CN(c1ccc(C(O)(C(F)(F)F)C(F)(F)F)cc1)S(=O)(=O)c1ccccc1Cl | 0.17 | 15 | 88 | –
23 | COc1ccc(S(=O)(=O)N(C)c2ccc(C(O)(C(F)(F)F)C(F)(F)F)cc2)cc1 | 1.4 | 7.9 | 5.6 | –
24 | CN(C(=O)Cc1ccccc1)c1ccc(C(O)(C(F)(F)F)C(F)(F)F)cc1 | > 100 | 27 | – | –
25 | Cc1ccccc1S(=O)(=O)N(C)c1ccc(C(O)(C(F)(F)F)C(F)(F)F)cc1 | 0.36 | 12 | 33 | –
26 | Cc1cc(C(O)(C(F)(F)F)C(F)(F)F)ccc1N(C)C(=O)c1ccccc1 | 1.7 | 9 | 5.3 | –
27 | CN(c1ccc(C(O)(C(F)(F)F)C(F)(F)F)cc1)S(=O)(=O)c1ccccc1Br | 0.5 | 9.1 | 18 | –
28 | CN(C(=O)c1ccccc1)c1ccc(C(O)(C(F)(F)F)C(F)(F)F)cc1 | 0.32 | 65 | 203 | EC50 (Hepatitis C virus [7]): > 20 µM
29 | CN(C(=O)c1ccsc1)c1ccc(C(O)(C(F)(F)F)C(F)(F)F)cc1 | 17 | 44 | 2.6 | –
30 | CCCC(=O)N(C)c1ccc(C(O)(C(F)(F)F)C(F)(F)F)cc1 | 3.8 | > 100 | – | –
31 | O=C(Nc1ccc(C(O)(C(F)(F)F)C(F)(F)F)cc1)c1ccccc1 | 4.1 | 12 | 2.9 | –
32 | CN(C(=O)c1ccccn1)c1ccc(C(O)(C(F)(F)F)C(F)(F)F)cc1 | > 100 | > 100 | – | –
33 | NC(=O)c1ncn([C@@H]2O[C@H](CO)[C@@H](O)[C@H]2O)n1 [RIBAVIRIN] | 8.7 | – | – | inhibition (Hepatitis C virus [8]): Active
34 | Cc1ccccc1C(=O)N(C)c1ccc(C(O)(C(F)(F)F)C(F)(F)F)cc1 | 17 | 38 | 2.2 | –

— ChEMBL document CHEMBL3352101, “Synthesis and inhibitory activity on hepatitis C virus RNA replication of 4-(1,1,1,3,3,3-hexafluoro-2-hydroxy-2-propyl)aniline analogs” (Bioorg Med Chem Lett, 2014)
